Test results taken from ChEMBL document CHEMBL1142414, “Comprehensive mechanistic analysis of hits from high-throughput and docking screens against beta-lactamase” (J Med Chem, 2008).

What was measured:
[1] = Inhibition of beta-lactamase AmpC
Procedure, shortened: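 Cuvette assay with 1 nM AmpC β-lactamase and 200 µM nitrocefin, Triton X-100 at either 0.00002 or 0.1%. Compound and enzyme preincubated 5 min, then substrate added to start the reaction.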

[2] = Inhibition of beta-lactamase AmpC in presence of 0.1% Triton X-100
Procedure, shortened: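 Cuvette assay with 1 nM AmpC β-lactamase and 200 µM nitrocefin, Triton X-100 at either 0.00002 or 0.1%. Compound and enzyme preincubated 5 min, then substrate added to start the reaction. Nitrocefin hydrolysis read at 482 nm by UV–visible spectrophotometry at room temperature.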

[3] = Inhibition of chymotrypsin
Procedure, shortened: (§1)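 Chymotrypsin (28 nM) preincubated 5 min with inhibitor, then reaction started with 200 µM N-succinyl-Ala-Ala-Pro-Phe p-nitroanilide. In the no-preincubation variant, inhibitor and substrate were mixed first and enzyme was added to start. Progress read at 410 nm.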

[4] = Inhibition of chymotrypsin in presence of 0.1% Triton X-100; procedure, shortened: as §1
[5] = Inhibition of malate dehydrogenase
Procedure, shortened: (§2)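 Malate dehydrogenase (2 nM) incubated 5 min with inhibitor, then reaction started with 200 µM oxaloacetic acid plus 200 µM NADH. In the no-preincubation variant, inhibitor, oxaloacetate and NADH were mixed first and enzyme was added last. NADH consumption followed at 340 nm.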

[6] = biological target: T1, Cruzipain (Trypanosoma cruzi, UniProt P25779); test: Inhibition of cruzain
[7] = biological target: T1, Cruzipain; test: Inhibition of cruzain in presence of 0.01% Triton X-100
Procedure, shortened: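 Recombinant cruzain (10 nM) in 0.1 M sodium acetate pH 5.5 with 5 mM DTT and 0.01% Triton X-100, substrate 2.5 µM Z-Phe-Arg-AMC. Cleavage read fluorimetrically in 96-well format, excitation 355 nm, emission 460 nm.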

[8] = Inhibition of malate dehydrogenase in presence of 0.1% Triton X-100; procedure, shortened: as §2

T1 sequence (P25779 whole entry): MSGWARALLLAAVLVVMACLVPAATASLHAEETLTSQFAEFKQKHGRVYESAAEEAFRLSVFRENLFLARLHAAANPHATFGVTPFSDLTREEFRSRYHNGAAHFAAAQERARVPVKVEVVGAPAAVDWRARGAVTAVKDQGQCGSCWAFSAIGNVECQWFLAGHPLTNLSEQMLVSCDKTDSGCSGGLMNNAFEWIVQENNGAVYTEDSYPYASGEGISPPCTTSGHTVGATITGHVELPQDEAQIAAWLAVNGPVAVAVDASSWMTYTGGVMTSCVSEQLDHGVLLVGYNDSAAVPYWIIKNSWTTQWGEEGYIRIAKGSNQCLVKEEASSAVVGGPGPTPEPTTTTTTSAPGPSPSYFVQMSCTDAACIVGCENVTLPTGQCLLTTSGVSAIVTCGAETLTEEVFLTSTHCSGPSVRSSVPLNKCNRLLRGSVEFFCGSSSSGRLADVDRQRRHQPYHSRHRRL

SMILES | IC50 [1] [µM] | IC50 [2] [µM] | IC50 [3] [µM] | IC50 [4] [µM] | IC50 [5] [µM] | IC50 [6] [µM] | IC50 [7] [µM] | Ki [1] [µM] | IC50 [8] [µM]
COc1cc2c(=O)n(Cc3ccco3)c(=O)n(CC(=O)c3cccc(Br)c3)c2cc1OC | > 600 |  |  |  |  |  |  |  | 
O=C(Nc1nc2n(n1)C(c1ccccc1)C=C(c1ccccc1)N2)c1ccco1 (stereo not drawn) | < 600 | < 600 | 7 | 27 |  |  |  |  | 
Cc1ccc(C)n1C(Cc1ccccc1)C(=O)O (stereo not drawn) | 95 | > 600 | 570 | > 600 | 15 | < 1 | > 600 |  | > 600
N#Cc1cccc(-c2nc(NCc3cccnc3)c3ccccc3n2)c1 | > 600 |  | > 600 |  |  |  |  |  | 
O=C(O)C(Cc1ccccc1)N1C(=O)c2ccccc2C1=O (racemic) |  |  |  |  |  |  |  | 830 | 
COc1cccc(-c2nccc(-n3ccnc3)n2)c1 | > 600 |  | > 600 |  |  |  |  |  | 
CN(C)C/C=C(\c1ccc(Br)cc1)c1cccnc1 | > 600 |  | > 600 |  |  |  |  |  | 
CS(=O)(=O)N1CCC(C(=O)N2CCC(Cc3ccccc3)CC2)CC1 | > 600 | > 600 | > 600 | > 600 |  |  |  |  | 
O=c1oc2c(O)c(O)cc3c(=O)oc4c(O)c(O)cc1c4c23 [ELLAGIC ACID] | 146 | > 600 | 470 | < 600 | 55 | 64 | 220 |  | 106
O=C(O)c1ccc2c(c1)C(=O)N([C@@H](Cc1ccc(O)cc1)C(=O)O)C2=O |  |  |  |  |  |  |  | 158 | 
O=C(O)c1ccc2c(c1)C(=O)N(C(Cc1ccccc1)C(=O)O)C2=O (racemic) |  |  |  |  |  |  |  | 210 | 
O=C(O)c1ccc2c(c1)C(=O)N(CCc1ccc(O)cc1)C2=O |  |  |  |  |  |  |  | 360 | 
CCOC(=O)C1=C(c2ccccc2)NC(SCC(=O)Nc2ccc(C)cc2)=C(C#N)C1c1ccco1 (stereo not drawn) | 22 | > 600 | < 1 | > 600 | 5 | < 1 | 120 |  | 106
C[C@H]1[C@H]2C=C[C@@H]1[C@@H](C(=O)O)[C@@H]2c1c2ccc(=O)c(O)c-2oc2c(O)c(O)ccc12 | 70 | > 600 | 67 | > 600 | 18 | 95 | 45 |  | 45
O=C(O)c1ccc2c(c1)C(=O)N([C@H](Cc1cccc3ccccc13)c1nnn[nH]1)C2=O |  |  |  |  |  |  |  | 41 | 
CC1=C/C(=C\c2ccc3c(c2)OCO3)C(=O)S1 | > 600 |  | > 600 |  |  |  |  |  | 
O=C(O)c1ccc2c(c1)C(=O)N([C@H](Cc1ccc3ccccc3c1)C(=O)O)C2=O |  |  |  |  |  |  |  | 14 | 
O=C(O)c1ccc2c(c1)C(=O)N(C(Cc1ccc(O)cc1)C(=O)O)C2=O (racemic) |  | 210 | > 10000 |  |  | > 10000 | > 10000 | 140 | 
c1cc2c3c(c1)c1c(n3CCNC2)CCCC1 | > 600 |  | > 600 |  |  |  |  |  | 
O=C(O)C1=CC(=C(c2ccc(O)c(C(=O)O)c2)c2ccc(O)c(C(=O)O)c2)C=CC1=O [AURINTRICARBOXYLIC ACID] | 120 | > 600 | 184 | > 600 | 5 | 53 | 28 |  | 30
O=C(O)c1ccc2c(c1)C(=O)N([C@H](Cc1c[nH]c3ccccc13)C(=O)O)C2=O |  |  |  |  |  |  |  | 17 | 
S=C(S)OC1CC2CC1C1CCCC21 (stereo not drawn) | 270 | > 600 | 270 | > 600 | > 600 | 15 | > 600 |  | 

The remaining lines, values ahead:

IC50 [1] [µM] | IC50 [2] [µM] | IC50 [3] [µM] | IC50 [4] [µM] | IC50 [5] [µM] | IC50 [6] [µM] | IC50 [7] [µM] | Ki [1] [µM] | IC50 [8] [µM] | SMILES
160 | 220 | 270 | 400 | > 600 | 77 | 158 |  |  | N[C@@H](Cc1cc(-c2ccc(Cl)cc2Cl)cc(CP(=O)(O)O)c1O)C(=O)O
600 | 600 | 270 | 170 | > 600 |  |  |  |  | CC(C)C[C@H](N)c1nnc(S(=O)(=O)Cc2ccc(F)cc2)o1
 |  |  |  |  |  |  | 1200 |  | CC(C)CC(C(=O)O)N1C(=O)c2ccc(C(=O)O)cc2C1=O (racemic)
 |  |  |  |  |  |  | 1300 |  | CSCCC(C(=O)O)N1C(=O)c2ccc(C(=O)O)cc2C1=O (racemic)
> 600 |  |  |  |  |  |  |  |  | CCOc1ccccc1CNC(=O)c1cc2occc2n1C
> 600 | > 600 | > 600 | > 600 |  | 73 | 170 |  |  | O=C(CC1(O)C(=O)Nc2cc(Cl)cc(Cl)c21)c1ccccc1O (stereo not drawn)
15 | 95 | < 1 | > 600 | > 600 | > 600 | > 600 |  |  | CCCC12CN(C(=O)c3ccc(OC)cc3)CC(C)(CN(C(=O)c3ccc(OC)cc3)C1)C2=O
> 600 |  | > 600 |  |  |  |  |  |  | COc1ccc(-c2cc(C(=O)NCc3ccccc3)no2)cc1OC
60 | > 600 | < 1 | 8 | 200 | < 1 | 73 |  | > 600 | CCOC(=O)SC1=N/C(=C/c2ccc(N(C)C)cc2)C(=O)S1
55 | 43 | 37 | 37 |  | 70 | 90 |  |  | O=C(Oc1cccnc1)c1cc2ccccc2oc1=O
> 600 |  | 220 | 345 | > 600 |  |  |  |  | O=C(NCCc1ccccc1)C1CCCN(S(=O)(=O)c2cccc3nsnc23)C1 (stereo not drawn)
25 | 20 | 70 | 70 | > 600 | 120 | 106 |  |  | COc1cccc2cc(C(=O)n3ccc(C)n3)c(=O)oc12
 |  |  |  |  | < 1 | < 1 |  |  | CC(C)[C@H](NC(=O)OC(C)(C)C)c1nnc(S(=O)(=O)Cc2c(F)cccc2Cl)o1 (stereo in doubt)
< 1 | < 1 | < 1 | < 1 | > 600 | 95 | 470 |  |  | CC(C)(C)OC(=O)NCCc1nnc(S(=O)(=O)Cc2ccc(Cl)cc2Cl)o1
43 | 58 |  |  |  | < 600 | < 600 |  |  | CCOC(=O)/C(C(C)=O)=C1\OC(=O)c2ccccc21
< 1 | < 1 | < 1 | < 1 | > 600 | 95 | 410 |  | > 600 | CC(C)(C)OC(=O)NCc1nnc(S(=O)(=O)Cc2ccc(Cl)cc2Cl)o1
 |  |  |  |  |  |  | 6900 |  | O=C(O)CN1C(=O)c2ccc(C(=O)O)cc2C1=O
20 | 38 | < 1 | < 1 | 65 | 106 | < 600 |  | > 600 | Cc1occc1C(=O)n1nnc2ccccc21
< 1 | < 1 | < 1 | < 1 | > 600 | < 1 | < 1 |  | > 600 | CC(C)[C@H](NC(=O)OC(C)(C)C)c1nnc(S(=O)(=O)Cc2c(F)cccc2Cl)o1 (stereo in doubt; 1)
> 600 |  | > 600 |  |  |  |  |  |  | COc1cccc(-c2ccc3ncnc(NCc4ccc(OC)cc4OC)c3c2)c1
